Measured values from ChEMBL document CHEMBL3853298, “Total synthesis and in vitro bioevaluation of clavaminols A, C, H & deacetyl clavaminol H as potential chemotherapeutic and antibiofilm agents” (Eur J Med Chem, 2016).
Converted amounts (≈) assume the structure as drawn. The source made the active and inactive calls. The calls are words filed in the database; no cut-off is given here.

Columns and labels:
[1] = test system: Micrococcus luteus; assay: Induction of intracellular ROS accumulation in Micrococcus luteus MTCC 2470 sessile biofilm cells at 2 to 4 ug/ml after 24 hrs by DCFH-DA staining-based assay; type: functional, cell-based
Procedure, shortened: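 Intracellular ROS was measured in M. luteus MTCC 2470 biofilms grown in 24-well plates. Mature biofilms were treated and incubated 24 h at 30 °C together with […] DCFH-DA. Well contents were centrifuged at 5000 × g for 10 min. Fluorescence (ex 485/em 535 nm) was read separately for supernatant and for sessile cells resuspended in PBS. Triplicate, mean ± S.D.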

[2] = test system: Candida albicans; assay: Antifungal activity against Candida albicans MTCC 4748 after 24 hrs by well diffusion method; type: functional; conditions: MTCC 4748, 24 h
Procedure, shortened: (§1)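 Candida/Issatchenkia lawns (0.1 mL suspension) on Mueller-Hinton agar; 6.0 mm bored wells receive compound across a 250 to 0.48 per-well dose range, methanol as negative control. Plates kept 24 h at 30 °C. MIC is the lowest concentration producing a visible inhibition zone. Duplicate runs, mean values.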

[3] = test system: Candida albicans; assay: Antifungal activity against Candida albicans MTCC 7315 after 24 hrs by well diffusion method; type: functional; conditions: MTCC 7315, 24 h; procedure, shortened: as §1
[4] = test system: Candida albicans; assay: Antifungal activity against Candida albicans MTCC 3017 after 24 hrs by well diffusion method; type: functional; conditions: MTCC 3017, 24 h; procedure, shortened: as §1
[5] = Cytotoxicity against human SKOV3 cells assessed as cell growth inhibition by MTT assay; type: functional, cell-based; conditions: SK-OV-3
[6] = test system: Candida albicans; assay: Fungicidal activity against Candida albicans MTCC 1637 after 24 hrs; type: functional; conditions: MTCC 1637, 24 h
Procedure, shortened: (§2)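 Candida grown overnight in Mueller Hinton broth. Compound serially diluted in the same broth from 150 to 0 and inoculated to a final 1.5 × 10^8 CFU/mL (0.5 McFarland), then 24 h at 37 °C. Tube contents plated onto Mueller Hinton agar for 24 h at 37 °C. MFC is the lowest concentration killing the yeast. Duplicates.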

[7] = test system: Bacillus subtilis; assay: Antibacterial activity against Bacillus subtilis MTCC 121 after 24 hrs by well diffusion method; type: functional; conditions: MTCC 121, 24 h
Procedure, shortened: (§3)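 Bacteria spread (0.1 mL suspension) on Mueller-Hinton agar; 6.0 mm wells loaded with compound over a 250 to 0.48 per-well dose range, methanol as negative control. Incubated 24 h at 37 °C. MIC taken as the lowest concentration still giving an inhibition zone. Duplicates, mean reported.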

[8] = test system: Pichia sporocuriosa; assay: Antifungal activity against Issatchenkia hanoiensis MTCC 4755 after 24 hrs by well diffusion method; type: functional; conditions: MTCC 4755, 24 h; procedure, shortened: as §1
[9] = Antifungal activity against Candida krusei MTCC 3020 after 24 hrs by well diffusion method; type: functional; conditions: Pichia kudriavzevii; procedure, shortened: as §1
[10] = test system: Candida parapsilosis; assay: Fungicidal activity against Candida parapsilosis MTCC 1744 after 24 hrs; type: functional; conditions: Lodderomyces parapsilosis, MTCC 1744, 24 h
Procedure, shortened: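 Broth dilution in Mueller Hinton broth with serial compound concentrations from […]. Overnight Candida cultures added to a final 1.5 × 10^8 CFU/mL (0.5 McFarland). Incubated 24 h at 37 °C, then 10 µL of each tube plated on Mueller Hinton agar for 24 h at 37 °C. MFC taken as the lowest concentration that kills the strain. Run in duplicate.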

[11] = test system: Staphylococcus aureus; assay: Antibacterial activity against Staphylococcus aureus MTCC 96 after 24 hrs by well diffusion method; type: functional; conditions: MTCC 96, 24 h; procedure, shortened: as §3
[12] = test system: Micrococcus luteus; assay: Antibacterial activity against Micrococcus luteus MTCC 2470 after 24 hrs by well diffusion method; type: functional; conditions: MTCC 2470, 24 h; procedure, shortened: as §3
[13] = test system: Staphylococcus aureus; assay: Bactericidal activity against Staphylococcus aureus MLS16 MTCC 2940 after 24 hrs; type: functional; conditions: MLS16 MTCC 2940, 24 h
Procedure, shortened: (§4)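 Broth macrodilution in Mueller Hinton broth, compound serially diluted from 150 down to 0. Overnight bacterial culture added to a final 1.5 × 10^8 CFU/mL (0.5 McFarland), 24 h at 37 °C. Suspension then subcultured onto Mueller Hinton agar for 24 h at 37 °C. MBC is the lowest concentration killing the strain. Duplicates.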

[14] = test system: Micrococcus luteus; assay: Bactericidal activity against Micrococcus luteus MTCC 2470 after 24 hrs; type: functional; conditions: MTCC 2470, 24 h; procedure, shortened: as §4
[15] = test system: Candida albicans; assay: Fungicidal activity against Candida albicans MTCC 4748 after 24 hrs; type: functional; conditions: MTCC 4748, 24 h; procedure, shortened: as §2
[16] = test system: Escherichia coli; assay: Bactericidal activity against Escherichia coli MTCC 739 after 24 hrs; type: functional; conditions: MTCC 739, 24 h; procedure, shortened: as §4
[17] = test system: Candida albicans; assay: Antifungal activity against Candida albicans MTCC 3018 after 24 hrs by well diffusion method; type: functional; conditions: MTCC 3018, 24 h; procedure, shortened: as §1
[18] = test system: Candida albicans; assay: Fungicidal activity against Candida albicans MTCC 3017 after 24 hrs; type: functional; conditions: MTCC 3017, 24 h; procedure, shortened: as §2
[19] = test system: Raoultella planticola; assay: Bactericidal activity against Klebsiella planticola MTCC 530 after 24 hrs; type: functional; conditions: MTCC 530, 24 h; procedure, shortened: as §4
[20] = test system: Pseudomonas aeruginosa; assay: Bactericidal activity against Pseudomonas aeruginosa MTCC 2453 after 24 hrs; type: functional; conditions: MTCC 2453, 24 h; procedure, shortened: as §4
[21] = test system: Candida albicans; assay: Fungicidal activity against Candida albicans MTCC 7315 after 24 hrs; type: functional; conditions: MTCC 7315, 24 h; procedure, shortened: as §2
[22] = test system: Bacillus subtilis; assay: Bactericidal activity against Bacillus subtilis MTCC 121 after 24 hrs; type: functional; conditions: MTCC 121, 24 h; procedure, shortened: as §4
[23] = Cytotoxicity against human HeLa cells assessed as cell growth inhibition by MTT assay; type: functional, cell-based
[24] = test system: Candida albicans; assay: Fungicidal activity against Candida albicans MTCC 227 after 24 hrs; type: functional; conditions: MTCC 227, 24 h; procedure, shortened: as §2
[25] = Antifungal activity against Candida parapsilosis MTCC 1744 after 24 hrs by well diffusion method; type: functional; procedure, shortened: as §1
[26] = test system: Candida albicans; assay: Antifungal activity against Candida albicans MTCC 227 after 24 hrs by well diffusion method; type: functional; conditions: MTCC 227, 24 h; procedure, shortened: as §1
[27] = test system: Staphylococcus aureus; assay: Bactericidal activity against Staphylococcus aureus MTCC 96 after 24 hrs; type: functional; conditions: MTCC 96, 24 h; procedure, shortened: as §4

MIC [2]: 31.2 µg/mL (≈ 155 µM) | MIC [3]: 15.6 µg/mL (≈ 77.5 µM) | MIC [4]: 15.6 µg/mL (≈ 77.5 µM) | MIC [7]: 7.8 µg/mL (≈ 38.7 µM) | MIC [8]: 31.2 µg/mL (≈ 155 µM) | MIC [9]: 7.8 µg/mL (≈ 38.7 µM) | MIC [11]: 7.8 µg/mL (≈ 38.7 µM) | MIC [12]: 1.9 µg/mL (≈ 9.44 µM) | MIC [17]: 15.6 µg/mL (≈ 77.5 µM) | MIC [25]: 31.2 µg/mL (≈ 155 µM) | MIC [26]: 31.2 µg/mL (≈ 155 µM)
Compound: CCCCCCCCC[C@H](O)[C@@H](C)N [CLAVAMINOL A]
Activity [1]: Active | IC50 [5]: 12.5 µM | MFC [6]: 62.5 µg/mL (≈ 310 µM) | MFC [10]: 62.5 µg/mL (≈ 310 µM) | MBC [13]: 7.8 µg/mL (≈ 38.7 µM) | MBC [14]: 7.8 µg/mL (≈ 38.7 µM) | MFC [15]: 62.5 µg/mL (≈ 310 µM) | MBC [16]: 15.6 µg/mL (≈ 77.5 µM) | MFC [18]: 31.2 µg/mL (≈ 155 µM) | MBC [19]: 15.6 µg/mL (≈ 77.5 µM) | MBC [20]: 15.6 µg/mL (≈ 77.5 µM) | MFC [21]: 31.2 µg/mL (≈ 155 µM) | MBC [22]: 15.6 µg/mL (≈ 77.5 µM) | IC50 [23]: 15.4 µM | MFC [24]: 31.2 µg/mL (≈ 155 µM) | MBC [27]: 15.6 µg/mL (≈ 77.5 µM)
